Screens deposited in PubChem by several laboratories.
The entries come from a sample that favours hits as a whole.
PvdQ acylase – P. aeruginosa PvdQ acylase inhibitors, primary screen, biochemical, fluorescence, plate reader and imaging, single point. 340,000 tested, 0.063% active. inhibition, % at 10 µM. purified PvdQ acylase. PvdQ acylase [Pseudomonas aeruginosa LESB58]; in the data active means inhibition above about 30%, passing the limit was not always enough;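 further: 0% = vehicle neutral wells and 100% = reference inhibitor wells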
UPR CHOP act – activators of apoptotic CHOP UPR arm, primary screen, cell-based, CHO-CHOP luciferase reporter, luminescence, uHTS. UPR activation; percent of tunicamycin response over DMSO baseline. activation, % at 10 µM. 330,000 tested, 0.34% active;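 active means at 10 µM dose, activation of 40% or more, normalized to positive control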;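 further: 100% = tunicamycin at 10 µg/mL and 0% = DMSO alone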
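System: CHO-CHOP luciferase reporter cell line; amount: 500 cells/well; buffer or medium: F12 medium containing 10% fetal bovine serum; incubation: 6 h compound exposure at 37 °C after overnight seeding; measured by: luciferase luminescence after 10 min with Steady-Glo reagent; evaluation: % reporter activation, DMSO baseline versus tunicamycin full activation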
UPR XBP1 act – activators of adaptive XBP1 UPR arm, primary screen, cell-based, CHO-XBP1 luciferase reporter, luminescence, uHTS; IRE1-XBP1 UPR activation; percent of tunicamycin response, DMSO as zero; activation, % at 20 µM; 330,000 tested, 0.33% active; AID 463104, 2010;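 active means versus positive control, 20 µM dose yields 30% or more activation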;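 further: 100% = tunicamycin at 10 µg/mL and 0% = DMSO only wells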
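Material: CHO cell line with stable XBP1 luciferase reporter; buffer or medium: F12 medium containing 10% fetal bovine serum; compound: single point, 20 µM final compound, 1% DMSO; incubation: 6 h treatment, 37 °C; measured by: glow luminescence from Steady-Glo reagent; evaluation: activation, % of tunicamycin; control set: tunicamycin high, DMSO low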
CHOP inh – inhibitors of CHOP promoter induction, primary screen, cell-based, unfolded protein response, luciferase reporter. CHO-K1 CHOP-promoter luciferase, tunicamycin-induced, 15-18 h. inhibition, % at 10 µM. 220,000 tested, 3.8% active;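 active means compounds that reduced the stress-induced luciferase reporter signal by more than about 70% of percent inhibition, limit read from the data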;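 further: 0% = tunicamycin plus vehicle and 100% = wells without tunicamycin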
Numbers without * were called inactive; / = no result given.

SMILES | PvdQ acylase | UPR CHOP act | UPR XBP1 act | CHOP inh
Cc1ccccc1S(=O)(=O)c1c(C)cc(C)n(C)c1=O | 2 | 0 | -4 | -21
COc1cc(CN2CCN(S(=O)(=O)c3ccccc3)CC2)cc(OC)c1OC | 1 | 2 | -4 | /
CC(=O)c1cc2c(cc1NC(=O)CN1CCCCCCC1)OCO2 | -12 | 1 | -2 | 85*
O=C(O)c1ccc(N2C(=O)c3[nH]nc(-c4ccccc4)c3C2c2ccccc2)cc1 (stereo not given) | -2 | -2 | 0 | -10
COc1cccc(N2CCN(C(=O)Nc3ccccc3Cl)CC2)c1 | -4 | 1 | -1 | 12
COc1ccc(C(=O)Nc2cccnc2Sc2ccc(Cl)cc2)cc1 | -9 | 2 | 3 | 11
O=C(Cc1ccc(Cl)cc1)Nc1ccccc1Sc1ccccc1 | 2 | 3 | -1 | 75*
O=[N+]([O-])c1ccc(S(=O)(=O)NCC(c2cccnc2)N2CCc3ccccc32)cc1 (stereo not given) | 1 | 2 | -4 | /
Cc1cc(NC(=O)c2cc(Cl)ccc2Cl)no1 | 75* | 3 | -2 | 14
C[C@]12c3[nH]c4ccc(Cl)cc4c3CCN1C(=O)[C@@H](CC(=O)NCc1cccc(C(F)(F)F)c1)C[C@@H]2C(=O)N1CCOCC1 | -15 | 6 | 6 | /
COc1cc(CNc2nc(C)c([N+](=O)[O-])c(C)c2C#N)cc(OC)c1 | -9 | -2 | 3 | 71*
O=c1oc2cc(OCc3ccc([N+](=O)[O-])cc3)ccc2c2c1CCCC2 | -15 | 11 | 27 | 77*
COc1ccc(Cn2c(C3CCCCC3)nc3c(c(=O)c4ccccc4n3C)c2=O)cc1 | / | 6 | 10 | 5
CN1CCc2c(C#N)c(N3CCCCC3)nc(NCc3ccccc3)c2C1 | -7 | 0 | 0 | 84*
CC(CC(=O)c1cccs1)CC(=O)c1cccs1 | 3 | 3 | 4 | 16
C=CCN(c1nc(C)c(Br)c(OC)n1)S(=O)(=O)c1ccc(C)cc1 | -6 | -2 | 0 | /
C/C=C/Cn1c(SCc2ccc(Cl)cc2)nc2c1c(=O)[nH]c(=O)n2C | -6 | 1 | 13 | 76*
O=C(NCCN1C(=O)S/C(=C\c2ccc(Cl)c(Cl)c2)C1=O)c1ccc2c(c1)C(=O)N(Cc1ccncc1)C2=O | 14 | 7 | 3 | 88*
CC(=O)OCC(=O)N1N=C(c2ccc3ccccc3c2)CC1c1ccccc1 (stereo not given) | -11 | 13 | 7 | -2
CCNc1nc(N2CCOCC2)nc(N(c2ccccc2)c2ccccc2)n1 | -2 | 0 | 2 | 72*
Cn1ccnc1Sc1cc(NCCCO)c([N+](=O)[O-])c2nonc12 | -9 | -2 | -7 | 96*
CC(C)(C)n1nnnc1CN1CCSCC1 | 6 | 3 | 0 | 3
Cc1c(CCC(C)C)c(=O)n2c([nH]c3ccccc32)c1C#N | -9 | 0 | 2 | 96*
Cc1cc(Cl)ccc1OCC(=O)n1cc(C(=O)c2cc(Cl)ccc2O)cn1 | / | -1 | -2 | 77*
CCOC(=O)c1c(C)n(C)c2cc(Br)c(OC)cc12 | -15 | -2 | 0 | 26
SMILES | PvdQ acylase | UPR CHOP act | UPR XBP1 act | CHOP inh
O=CNC1(c2ccccc2)CCCCC1 | 94* | / | / | /
CCOC(=O)c1c(CSC(=N)N)n(-c2ccc(Br)cc2)c2cc(Br)c(OC(C)=O)cc12 | -18 | / | / | 110*
C=CCn1c(C)cc(C(=O)Cn2ncc(Cl)c(Cl)c2=O)c1C | 10 | / | / | 75*
CC(C)CC(NC(=O)C1CCC(=O)N1C(=O)OCc1ccccc1)C(=O)NC(Cc1ccccc1)C(N)=O (stereo not given) | -6 | -1 | -2 | /
COc1ccc2nc(NCc3ccc(OC)c(OC)c3OC)sc2c1 | 6 | / | / | /
CCc1ccc(CNC(=O)c2cc3c(C)nc4ccccc4c3o2)cc1 | -10 | 5 | 4 | 80*
c1ccc(OCCCc2nc(-c3ccncc3)no2)cc1 | 2 | -1 | 2 | 90*
COc1cc(CCCN2C(N)=NC[C@H]2Cc2ccc(O)cc2)cc(OC)c1OC | -4 | 3 | 2 | -2
CCOC(=O)C(CCCOc1ccc(C)cc1)C(=O)OCC | -8 | -1 | 0 | 95*
O=C(Nc1ccccc1)Nc1cccc(Cl)c1 | -7 | 4 | 0 | 95*
CCCC1Cc2c(sc3nc(SC)nc(N)c23)CO1 (stereo not given) | -13 | 2 | -1 | 74*
